Values after ≈ are worked out from the molar mass of the structure shown.
Test system: Pseudomonas aeruginosa
Assay: Antibacterial activity against Pseudomonas aeruginosa NCIM 2036 after 24 hrs by agar well diffusion assay
Format: functional
Conditions: NCIM 2036, 24 h
Method in brief: (§1)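 Agar well diffusion per NCCLS; NCIM standard strains. Nutrient agar seeded with 0.1 mL bacterial suspension in sterile 0.85% saline at 10⁵ CFU/mL. Plates in triplicate, 37 0.5 °C, 24 h. MIC taken as lowest concentration giving complete growth inhibition.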

SMILES | MIC [µg/mL]
Cc1ccc(S(=O)(=O)NC(=O)Nc2ccccc2C(=O)/C=C/c2cccc([N+](=O)[O-])c2)cc1 | 256 (≈ 550 µM)
Cc1ccc(S(=O)(=O)NC(=O)Nc2ccccc2C(=O)/C=C/c2ccccc2[N+](=O)[O-])cc1 | 16 (≈ 34.4 µM)
COc1ccc(/C=C/C(=O)c2ccccc2NC(=O)NS(=O)(=O)c2ccc(C)cc2)cc1OC | 32 (≈ 66.6 µM)
COc1cc(/C=C/C(=O)c2ccccc2NC(=O)NS(=O)(=O)c2ccc(C)cc2)ccc1O | 64 (≈ 137 µM)

Test system: Aspergillus niger
Assay: Antifungal activity against Aspergillus niger NCIM 548 after 48 hrs by agar well diffusion assay
Format: functional
Conditions: NCIM 548, 48 h
Method in brief: (§2)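 Fungal spore suspensions in sterile distilled water set to final 10⁶ CFU/mL; 0.1 mL spread on Potato-Dextrose-Agar. NCCLS agar well diffusion with NCIM standard strains: 6 mm wells given 0.1 mL compound diluted in 1% DMSO, final 16 to 512 µg/mL. Triplicate plates held 48 h at 28 0.2 °C. MIC is lowest concentration fully inhibiting growth.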

SMILES | MIC [µg/mL]
Cc1ccc(S(=O)(=O)NC(=O)Nc2ccccc2C(=O)/C=C/c2cccc([N+](=O)[O-])c2)cc1 | 256 (≈ 550 µM)
Cc1ccc(S(=O)(=O)NC(=O)Nc2ccccc2C(=O)/C=C/c2ccccc2[N+](=O)[O-])cc1 | 16 (≈ 34.4 µM)
COc1ccc(/C=C/C(=O)c2ccccc2NC(=O)NS(=O)(=O)c2ccc(C)cc2)cc1OC | 128 (≈ 266 µM)
COc1cc(/C=C/C(=O)c2ccccc2NC(=O)NS(=O)(=O)c2ccc(C)cc2)ccc1O | 128 (≈ 274 µM)

Test system: not listed separately
Assay: Toxicity against Brine shrimp nauplii after 24 hrs
Format: organism-based
Conditions: artemia salina, in vivo; read-out: ED50
Method in brief: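 Artemia salina nauplii hatched 38 h in sterile brine (sea salt 38 g/L, pH 8.5) under aeration; 10 nauplii per vial exposed to graded compound concentrations in 5 mL final volume, 37 °C, 24 h under incandescent light. Survivors counted; percent lethality versus vehicle-treated controls; ED50 from probit analysis; podophyllotoxin positive control.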

SMILES | LC50 at 24 h [µg/mL]
Cc1ccc(S(=O)(=O)NC(=O)Nc2ccccc2C(=O)/C=C/c2cccc([N+](=O)[O-])c2)cc1 | 44.5 (≈ 95.5 µM)
Cc1ccc(S(=O)(=O)NC(=O)Nc2ccccc2C(=O)/C=C/c2ccccc2[N+](=O)[O-])cc1 | 40.1 (≈ 86.2 µM)
COc1ccc(/C=C/C(=O)c2ccccc2NC(=O)NS(=O)(=O)c2ccc(C)cc2)cc1OC | 12.9 (≈ 26.8 µM)
COc1cc(/C=C/C(=O)c2ccccc2NC(=O)NS(=O)(=O)c2ccc(C)cc2)ccc1O | 17.8 (≈ 38.2 µM)

Test system: Candida albicans
Assay: Antifungal activity against Candida albicans NCIM 3102 after 48 hrs by agar well diffusion assay
Format: functional
Conditions: NCIM 3102, 48 h
Method in brief: as §2

SMILES | MIC [µg/mL]
Cc1ccc(S(=O)(=O)NC(=O)Nc2ccccc2C(=O)/C=C/c2cccc([N+](=O)[O-])c2)cc1 | 256 (≈ 550 µM)
Cc1ccc(S(=O)(=O)NC(=O)Nc2ccccc2C(=O)/C=C/c2ccccc2[N+](=O)[O-])cc1 | 16 (≈ 34.4 µM)
COc1ccc(/C=C/C(=O)c2ccccc2NC(=O)NS(=O)(=O)c2ccc(C)cc2)cc1OC | 128 (≈ 266 µM)
COc1cc(/C=C/C(=O)c2ccccc2NC(=O)NS(=O)(=O)c2ccc(C)cc2)ccc1O | 128 (≈ 274 µM)

Test system: Escherichia coli
Assay: Antibacterial activity against Escherichia coli NCIM 2065 after 24 hrs by agar well diffusion assay
Format: functional
Conditions: NCIM 2065, 24 h
Method in brief: as §1

SMILES | MIC [µg/mL]
Cc1ccc(S(=O)(=O)NC(=O)Nc2ccccc2C(=O)/C=C/c2cccc([N+](=O)[O-])c2)cc1 | 256 (≈ 550 µM)
Cc1ccc(S(=O)(=O)NC(=O)Nc2ccccc2C(=O)/C=C/c2ccccc2[N+](=O)[O-])cc1 | 32 (≈ 68.7 µM)
COc1ccc(/C=C/C(=O)c2ccccc2NC(=O)NS(=O)(=O)c2ccc(C)cc2)cc1OC | 64 (≈ 133 µM)
COc1cc(/C=C/C(=O)c2ccccc2NC(=O)NS(=O)(=O)c2ccc(C)cc2)ccc1O | 64 (≈ 137 µM)

Test system: Staphylococcus aureus
Assay: Antibacterial activity against Staphylococcus aureus NCIM 2079 after 24 hrs by agar well diffusion assay
Format: functional
Conditions: NCIM 2079, 24 h
Method in brief: as §1

SMILES | MIC [µg/mL]
Cc1ccc(S(=O)(=O)NC(=O)Nc2ccccc2C(=O)/C=C/c2cccc([N+](=O)[O-])c2)cc1 | 256 (≈ 550 µM)
Cc1ccc(S(=O)(=O)NC(=O)Nc2ccccc2C(=O)/C=C/c2ccccc2[N+](=O)[O-])cc1 | 16 (≈ 34.4 µM)
COc1ccc(/C=C/C(=O)c2ccccc2NC(=O)NS(=O)(=O)c2ccc(C)cc2)cc1OC | 64 (≈ 133 µM)
COc1cc(/C=C/C(=O)c2ccccc2NC(=O)NS(=O)(=O)c2ccc(C)cc2)ccc1O | 128 (≈ 274 µM)

Test system: Proteus vulgaris
Assay: Antibacterial activity against Proteus vulgaris NCIM 2813 after 24 hrs by agar well diffusion assay
Format: functional
Conditions: NCIM 2813, 24 h
Method in brief: as §1

SMILES | MIC [µg/mL]
Cc1ccc(S(=O)(=O)NC(=O)Nc2ccccc2C(=O)/C=C/c2cccc([N+](=O)[O-])c2)cc1 | 256 (≈ 550 µM)
Cc1ccc(S(=O)(=O)NC(=O)Nc2ccccc2C(=O)/C=C/c2ccccc2[N+](=O)[O-])cc1 | 32 (≈ 68.7 µM)
COc1ccc(/C=C/C(=O)c2ccccc2NC(=O)NS(=O)(=O)c2ccc(C)cc2)cc1OC | 128 (≈ 266 µM)
COc1cc(/C=C/C(=O)c2ccccc2NC(=O)NS(=O)(=O)c2ccc(C)cc2)ccc1O | 128 (≈ 274 µM)

Test system: Bacillus pumilus
Assay: Antibacterial activity against Bacillus pumilus NCIM 2327 after 24 hrs by agar well diffusion assay
Conditions: NCIM 2327, 24 h

SMILES | MIC [µg/mL]
Cc1ccc(S(=O)(=O)NC(=O)Nc2ccccc2C(=O)/C=C/c2cccc([N+](=O)[O-])c2)cc1 | 256 (≈ 550 µM)
Cc1ccc(S(=O)(=O)NC(=O)Nc2ccccc2C(=O)/C=C/c2ccccc2[N+](=O)[O-])cc1 | 16 (≈ 34.4 µM)
COc1ccc(/C=C/C(=O)c2ccccc2NC(=O)NS(=O)(=O)c2ccc(C)cc2)cc1OC | 64 (≈ 133 µM)
COc1cc(/C=C/C(=O)c2ccccc2NC(=O)NS(=O)(=O)c2ccc(C)cc2)ccc1O | 64 (≈ 137 µM)

Test system: Micrococcus luteus
Assay: Antibacterial activity against Micrococcus luteus NCIM 2155 after 24 hrs by agar well diffusion assay
Format: functional
Conditions: NCIM 2155, 24 h
Method in brief: as §1

SMILES | MIC [µg/mL]
Cc1ccc(S(=O)(=O)NC(=O)Nc2ccccc2C(=O)/C=C/c2cccc([N+](=O)[O-])c2)cc1 | 256 (≈ 550 µM)
Cc1ccc(S(=O)(=O)NC(=O)Nc2ccccc2C(=O)/C=C/c2ccccc2[N+](=O)[O-])cc1 | 32 (≈ 68.7 µM)
COc1ccc(/C=C/C(=O)c2ccccc2NC(=O)NS(=O)(=O)c2ccc(C)cc2)cc1OC | 128 (≈ 266 µM)
COc1cc(/C=C/C(=O)c2ccccc2NC(=O)NS(=O)(=O)c2ccc(C)cc2)ccc1O | 128 (≈ 274 µM)

Test system: Aspergillus oryzae
Assay: Antifungal activity against Aspergillus oryzae NCIM 643 after 48 hrs by agar well diffusion assay
Format: functional
Conditions: NCIM 643, 48 h
Method in brief: as §2

SMILES | MIC [µg/mL]
Cc1ccc(S(=O)(=O)NC(=O)Nc2ccccc2C(=O)/C=C/c2cccc([N+](=O)[O-])c2)cc1 | 256 (≈ 550 µM)
Cc1ccc(S(=O)(=O)NC(=O)Nc2ccccc2C(=O)/C=C/c2ccccc2[N+](=O)[O-])cc1 | 16 (≈ 34.4 µM)
COc1ccc(/C=C/C(=O)c2ccccc2NC(=O)NS(=O)(=O)c2ccc(C)cc2)cc1OC | 128 (≈ 266 µM)
COc1cc(/C=C/C(=O)c2ccccc2NC(=O)NS(=O)(=O)c2ccc(C)cc2)ccc1O | 128 (≈ 274 µM)

Test system: Klebsiella pneumoniae
Assay: Antibacterial activity against Klebsiella pneumoniae NCIM 5082 after 24 hrs by agar well diffusion assay
Format: functional
Conditions: NCIM 5082, 24 h
Method in brief: as §1

SMILES | MIC [µg/mL]
Cc1ccc(S(=O)(=O)NC(=O)Nc2ccccc2C(=O)/C=C/c2cccc([N+](=O)[O-])c2)cc1 | 256 (≈ 550 µM)
Cc1ccc(S(=O)(=O)NC(=O)Nc2ccccc2C(=O)/C=C/c2ccccc2[N+](=O)[O-])cc1 | 32 (≈ 68.7 µM)
COc1ccc(/C=C/C(=O)c2ccccc2NC(=O)NS(=O)(=O)c2ccc(C)cc2)cc1OC | 128 (≈ 266 µM)
COc1cc(/C=C/C(=O)c2ccccc2NC(=O)NS(=O)(=O)c2ccc(C)cc2)ccc1O | 128 (≈ 274 µM)

Test system: Bacillus subtilis
Assay: Antibacterial activity against Bacillus subtilis NCIM 2063 after 24 hrs by agar well diffusion assay
Format: functional
Conditions: NCIM 2063, 24 h
Method in brief: as §1

SMILES | MIC [µg/mL]
Cc1ccc(S(=O)(=O)NC(=O)Nc2ccccc2C(=O)/C=C/c2cccc([N+](=O)[O-])c2)cc1 | 256 (≈ 550 µM)
Cc1ccc(S(=O)(=O)NC(=O)Nc2ccccc2C(=O)/C=C/c2ccccc2[N+](=O)[O-])cc1 | 16 (≈ 34.4 µM)
COc1ccc(/C=C/C(=O)c2ccccc2NC(=O)NS(=O)(=O)c2ccc(C)cc2)cc1OC | 32 (≈ 66.6 µM)
COc1cc(/C=C/C(=O)c2ccccc2NC(=O)NS(=O)(=O)c2ccc(C)cc2)ccc1O | 64 (≈ 137 µM)

Test system: Penicillium chrysogenum
Assay: Antifungal activity against Penicillium chrysogenum NCIM 738 after 48 hrs by agar well diffusion assay
Format: functional
Conditions: NCIM 738, 48 h
Method in brief: as §2

SMILES | MIC [µg/mL]
Cc1ccc(S(=O)(=O)NC(=O)Nc2ccccc2C(=O)/C=C/c2cccc([N+](=O)[O-])c2)cc1 | 256 (≈ 550 µM)
Cc1ccc(S(=O)(=O)NC(=O)Nc2ccccc2C(=O)/C=C/c2ccccc2[N+](=O)[O-])cc1 | 16 (≈ 34.4 µM)
COc1ccc(/C=C/C(=O)c2ccccc2NC(=O)NS(=O)(=O)c2ccc(C)cc2)cc1OC | 128 (≈ 266 µM)
COc1cc(/C=C/C(=O)c2ccccc2NC(=O)NS(=O)(=O)c2ccc(C)cc2)ccc1O | 128 (≈ 274 µM)

Reference: ChEMBL document CHEMBL1938268, “Synthesis, characterization and in vitro biological evaluation of some novel diarylsulfonylureas as potential cytotoxic and antimicrobial agents” (Bioorg Med Chem Lett, 2012)
